This is an account of results in PMC10968941 (International Journal of Nanomedicine, 2024).

The target of series [1] is pepsin from porcine stomach mucosa (Sus scrofa, UniProt P00791). The experiment in a line: Stability test in simulated gastric fluid. The format is in vitro ADME. The conditions noted are these: 37°C; for Degradation in simulated gastric fluid with pepsin: up to 120 min. The gist of the method: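 Simulated gastric fluid: 200 mg NaCl and 64 mg porcine pepsin in 100 mL water plus 0.7 mL HCl, pH 1.2. Peptide (10 mg/mL in 0.1 M ammonium bicarbonate, 0.1 mL) mixed with 0.9 mL SGF at 37°C. Sampled at 0, 5, 15, 30, 60 and 120 min; quenched with 0.2 M NaOH; analysed by RP-HPLC. PEG 200, 400, 1000 or 4000 tested at 0%, 20% and 40% in SGF.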
Chain of pepsin from porcine stomach mucosa (P00791 60-385): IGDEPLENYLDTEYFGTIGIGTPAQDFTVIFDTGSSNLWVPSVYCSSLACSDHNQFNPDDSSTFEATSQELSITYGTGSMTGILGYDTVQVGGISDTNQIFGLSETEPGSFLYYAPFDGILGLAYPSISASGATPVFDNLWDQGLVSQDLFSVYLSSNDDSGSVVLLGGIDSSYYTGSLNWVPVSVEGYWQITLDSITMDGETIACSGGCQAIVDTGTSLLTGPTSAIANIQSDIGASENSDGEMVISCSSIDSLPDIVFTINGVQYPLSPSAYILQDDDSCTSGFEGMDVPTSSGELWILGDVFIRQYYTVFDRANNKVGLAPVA

In the next series the test system is Caco-2 cells. The series is described as follows: Caco-2 permeability assay. Type of series: in vitro ADME, human. The conditions noted are these: Caco-2 Transwell, apical to basolateral, RP-HPLC. The gist of the method:
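Caco-2 cells seeded at 1 × 10^5 cells/well on 0.4 µm Transwell membranes and grown to a monolayer checked by TEER. Medium replaced with HBSS before dosing.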
A general note: Caco-2 cells form a polarised layer with tight junctions and transporters.

A value given as a limit tells only on which side of the number the result lay.

For `CCCCCCCCCCCCCCCC(=O)N[C@@H](CCC(=O)NCCCC[C@H](NC(=O)[C@H](C)NC(=O)[C@H](C)NC(=O)[C@H](CCC(N)=O)NC(=O)CNC(=O)[C@H](CCC(=O)O)NC(=O)[C@H](CC(C)C)NC(=O)[C@H](Cc1ccc(O)cc1)NC(=O)[C@H](CO)NC(=O)[C@H](CO)NC(=O)[C@@H](NC(=O)[C@H](CC(=O)O)NC(=O)[C@H](CO)NC(=O)[C@@H](NC(=O)[C@H](Cc1ccccc1)NC(=O)[C@@H](NC(=O)CNC(=O)[C@H](CCC(=O)O)NC(=O)[C@H](C)NC(=O)[C@@H](N)Cc1cnc[nH]1)[C@@H](C)O)[C@@H](C)O)C(C)C)C(=O)N[C@@H](CCC(=O)O)C(=O)N[C@@H](Cc1ccccc1)C(=O)N[C@H](C(=O)N[C@@H](C)C(=O)N[C@@H](Cc1c[nH]c2ccccc12)C(=O)N[C@@H](CC(C)C)C(=O)N[C@H](C(=O)N[C@@H](CCCNC(=N)N)C(=O)NCC(=O)N[C@@H](CCCNC(=N)N)C(=O)NCC(=O)O)C(C)C)[C@@H](C)CC)C(=O)O` [LG, liraglutide], the “Degradation in simulated gastric fluid with pepsin” value was “rapid degradation” in series [1] (SGF pH 1.2 with pepsin) and “fully degraded” in series [1] (SGF pH 1.2 with pepsin, listed as free LG). Moreover, the “Degradation in simulated gastric fluid in the absence of pepsin” value in series [1] (SGF pH 1.2 without pepsin) is given as “degradation was not observed”. Moreover, the “Time to entire degradation in simulated gastric fluid, LG with PEG 1000” value in series [1] (formulation containing PEG 1000, SGF pH 1.2 with pepsin) is on record as at most 60 min. Moreover, the “Time to entire degradation in simulated gastric fluid, LG with PEG 4000” value in series [1] (formulation containing PEG 4000, SGF pH 1.2 with pepsin) is recorded as at most 60 min. In the series on Caco-2 cells, the “LG at the basolateral side after 2 h treatment” value is listed as “undetected”.
